Source: ChEMBL document CHEMBL3351807, “2-Phenoxychromones and prenylflavonoids from Epimedium koreanum and their inhibitory effects on LPS-induced nitric oxide and interleukin-1β production” (J Nat Prod, 2014)

Key:
Format in all cases: functional, cell-based
RAW264.7 [1] = experiment: Inhibition of LPS-induced NO production in mouse RAW264.7 cells after 24 hrs by Griess reagent based assay; conditions: RAW264.7, 24 h
Procedure, shortened: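 RAW 264.7 cells seeded at 2 × 10^6 cells/mL, stimulated with 1 μg/mL LPS with or without compound, 37 °C for 24 h. Supernatant nitrite measured as NO indicator: Griess reagent, room temperature 10 min, absorbance 550 nm against sodium nitrite standard curve. Viability of remaining cells by colorimetric cell counting kit. IC50 as mean of triplicate experiments.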

RAW264.7 [2] = experiment: Inhibition of LPS-induced IL-1beta production in mouse RAW264.7 cells after 24 hrs by ELISA; conditions: RAW264.7, 24 h
Procedure, shortened: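 RAW 264.7 cells at 2 × 10^6 cells/mL stimulated with 1 μg/mL LPS in presence or absence of compound, 37 °C, 24 h. IL-1β in culture medium quantified by commercial ELISA kit. Remaining-cell viability checked by colorimetric cell counting kit. IC50 as mean of triplicate experiments.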

RAW264.7 [3] = experiment: Inhibition of LPS-induced iNOS gene expression in mouse RAW264.7 cells at 12.5 to 50 uM after 24 hrs by RT-PCR method
Procedure, shortened: (§1)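 Total RNA isolated with TRIZOL; single-stranded cDNA made from 2 μg total RNA, then PCR for iNOS or IL-1β transcripts. Products run on 1% agarose gels, stained with 5 μg/mL ethidium bromide. Cells LPS-stimulated, compound tested across doses.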

RAW264.7 [4] = experiment: Inhibition of LPS-induced IL-1beta gene expression in mouse RAW264.7 cells at 12.5 to 50 uM after 24 hrs by RT-PCR method; procedure, shortened: as §1

SMILES	IC50 (RAW264.7 [1]) [µM]	IC50 (RAW264.7 [2]) [µM]	inhibition (RAW264.7 [3])	inhibition (RAW264.7 [4])
CC1(C)C[C@H](O)C[C@@]2(C)OC(=O)C=C12 [LOLIOLIDE]	> 50	> 50	–	–
CC(C)=CCc1c(O)cc(O)c2c(=O)cc(-c3cc(O)c4c(c3)C=CC(C)(C)O4)oc12	> 50	> 50	–	–
COc1cc(C[C@@]2(O)CO[C@H](c3ccc(O)c(OC)c3)[C@H]2COC(C)=O)ccc1O	> 50	> 50	–	–
N=C(N)NN [PIMAGEDINE]	21.4	–	–	–
CC1(C)C=Cc2c(cc(O)c3c(=O)cc(Oc4ccc(O)cc4)oc23)O1	> 50	> 50	–	–
COc1cc2c(cc1OC)-c1c(cc(OC)c(OC)c1OC)CC2	> 50	> 50	–	–
CC1(C)C[C@@H](O)C[C@@]2(C)OC(=O)C=C12 [(+)-EPILOLIOLIDE]	> 50	> 50	–	–
COc1cn2c(=O)ccc(O)c2cn1	> 50	> 50	–	–

More lines, main results first:

IC50 (RAW264.7 [1]) [µM]	IC50 (RAW264.7 [2]) [µM]	SMILES	inhibition (RAW264.7 [3])	inhibition (RAW264.7 [4])
15.8	18.7	COc1ccc2c(c1)c(CC(=O)O)c(C)n2C(=O)c1ccc(Cl)cc1 [INDOMETHACIN]	–	–
35.4	38.9	C=CCc1ccc(O)c(-c2cc(CC=C)ccc2O)c1 [MAGNOLOL]	–	–
39.5	> 50	COc1cc([C@H]2OC[C@H]3[C@@H]2CO[C@H]3c2ccc(O)c(OC)c2)ccc1O [PINORESINOL]	–	–
49.3	> 50	COc1cc2ccc3cc(OC)c(OC)c(OC)c3c2cc1OC	–	–
19.7	8.6	CC(C)=CCc1cc(-c2cc(=O)c3c(O)cc(O)c(CC=C(C)C)c3o2)ccc1O	Dose-dependent effect	Dose-dependent effect
38.5	> 50	CC(=O)/C=C/[C@@]1(O)C(C)=CC(=O)CC1(C)C	–	–
45.6	> 50	COc1cc([C@@H]2OC[C@@H]3[C@H]2CO[C@H]3c2cc(OC)c(O)c(OC)c2)cc(OC)c1O	–	–
27.5	28.9	COc1ccc(Oc2cc(=O)c3cc(O)c(CC=C(C)C)c(O)c3o2)cc1	–	–
16.8	8.8	COc1c(O)cc(-c2cc(=O)c3c(O)cc(O)c(CC=C(C)C)c3o2)cc1CC=C(C)C	Dose-dependent effect	Dose-dependent effect
